Measurements published in ChEMBL document CHEMBL1151891, “Synthesis and anticancer activities of novel 3,5-disubstituted-1,2,4-oxadiazoles” (Bioorg Med Chem Lett, 2009).

Assays:
Assay type in all cases: functional, cell-based
[1] = test system: MCF7; assay: Anticancer activity against human MCF7 cells after 24 hrs by MTT assay; conditions: MCF7, 24 h
Outline: (§1)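 Cells maintained in RPMI-1640 with 10% heat-inactivated FBS and 1% penicillin/streptomycin. Seeded at 4.0 × 10³ cells/well for 12 h, then exposed to compounds over a 10 nM–1 mM range for 24 h. MTT added to 0.5 mg/ml final for 30 min. Cells washed twice in PBS and lysed in DMSO. Absorbance read at 570 nm; IC50 reported.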

[2] = test system: LNCaP; assay: Anticancer activity against human LNCAP cells after 24 hrs by MTT assay; outline: as §1
[3] = test system: PC-3; assay: Anticancer activity against human PC3 cells after 24 hrs by MTT assay; conditions: PC-3, 24 h; outline: as §1
[4] = Anticancer activity against human MDA231 cells after 24 hrs by MTT assay; conditions: MDA-MB-231, 24 h; outline: as §1
[5] = test system: HCT-116; assay: Anticancer activity against human HCT116 cells after 24 hrs by MTT assay; conditions: HCT-116, 24 h; outline: as §1
[6] = test system: MIA PaCa-2; assay: Anticancer activity against human MIAPaCa2 cells after 24 hrs by MTT assay; conditions: MIA PaCa-2, 24 h; outline: as §1
[7] = test system: DU-145; assay: Anticancer activity against human DU145 cells after 24 hrs by MTT assay; conditions: DU-145, 24 h; outline: as §1

| SMILES | IC50 [1] [µM] | IC50 [2] [µM] | IC50 [3] [µM] | IC50 [5] [µM] | IC50 [6] [µM] | IC50 [7] [µM] | IC50 [4] [µM] |
| --- | --- | --- | --- | --- | --- | --- | --- |
| COc1ccc(-c2noc(-c3ccc(F)cc3)n2)cc1O | > 1000 | > 1000 | > 1000 | > 1000 | 351 | > 1000 | > 1000 |
| COc1ccc(-c2noc(C3CCCN3)n2)cc1OC1CCCC1 (stereo not drawn) | > 1000 | 0.043 | > 1000 | 185 | 19.5 | 242 | 212 |
| COc1ccc(-c2noc(-c3ccncc3)n2)cc1OC1CCCC1 | > 1000 | > 1000 | > 1000 | > 1000 | 9.33 | > 1000 | 240 |
| COc1ccc(-c2noc(Cc3c[nH]c4ccccc34)n2)cc1OC1CCCC1 | > 1000 | > 1000 | > 1000 | > 1000 | 9.56 | > 1000 | > 1000 |
| c1ccc(-c2noc(-c3ccncc3)n2)cc1 | > 1000 | 710 | > 1000 | > 1000 | 497 | 657 | > 1000 |
| COc1ccc(-c2noc(-c3ccccc3)n2)cc1OC1CCCC1 | > 1000 | > 1000 | > 1000 | > 1000 | > 1000 | > 1000 | > 1000 |
| COc1ccc(-c2noc(-c3cccnc3)n2)cc1OC1CCCC1 | > 1000 | > 1000 | > 1000 | > 1000 | > 1000 | > 1000 | > 1000 |
| COc1cc(-c2noc(-c3ccncc3)n2)ccc1OCc1ccccc1 | > 1000 | > 1000 | > 1000 | > 1000 | > 1000 | > 1000 | > 1000 |

Continued, in another order:

| IC50 [1] [µM] | IC50 [2] [µM] | IC50 [3] [µM] | IC50 [5] [µM] | IC50 [6] [µM] | IC50 [7] [µM] | SMILES | IC50 [4] [µM] |
| --- | --- | --- | --- | --- | --- | --- | --- |
| > 1000 | 23.7 | > 1000 | > 1000 | > 1000 | > 1000 | Fc1ccc(-c2nc(-c3ccccc3)no2)cc1 | > 1000 |
| 3.88 | 87.9 | > 1000 | 210 | 6.09 | 20.7 | COc1ccc(-c2noc(-c3ccc(F)cc3)n2)cc1OC1CCCC1 | 55.5 |
| 174 | 28.3 | > 1000 | 185 | 3.01 | 302 | COc1ccc(-c2noc(CC(C)=O)n2)cc1OC1CCCC1 | 53.3 |
| 3.88 | 0.01 | > 1000 | 1.54 | 0.54 | 0.057 | COc1ccc(-c2noc(C3CCNCC3)n2)cc1OC1CCCC1 | 0.37 |
| 174 | 20.8 | > 1000 | > 1000 | 0.74 | 122 | COc1ccc(-c2noc(-c3ccc(Cl)cc3)n2)cc1OC1CCCC1 | 396 |
| 0.39 | 0.86 | 162 | 0.27 | 0.48 | 0.78 | COc1ccc(-c2noc(-c3ccc(O)cc3)n2)cc1OC1CCCC1 | 0.31 |
